Source: ChEMBL document CHEMBL2440018 (J Med Chem, 2013)
The source made the active and inactive calls. No cut-off for these calls is given here.

Legend:
Liver [1] = assay: Metabolic stability in rat liver S9 fraction assessed as formation of {4-[4-(1-Oxo-1lambda4-thiiran-2-ylmethanesulfonyl)-phenoxy]-phenyl}-carbamic acid methyl ester at 50 uM after 30 mins by reversed-phase LC/MS analysis; type: ADME, subcellular; conditions: s9, 0.5 h
How it was run: (§1)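 50 µM compound was incubated with rat liver S9 (1.0 mg) and 0.5 mM NADPH in 50 mM potassium phosphate, pH 7.4, at 37 °C for 30 min. The reaction was stopped with one volume of acetonitrile and centrifuged. Metabolites in the supernatant were identified by reversed-phase LC/ESI-QTOF mass spectrometry.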

Liver [2] = assay: Metabolic stability in rat liver S9 fraction assessed as formation of 4-(4-(methoxycarbonylamino)phenoxy)benzenesulfinic acid at 50 uM after 30 mins by reversed-phase LC/MS analysis; type: ADME, subcellular; conditions: s9, 0.5 h; how it was run: as §1
Liver [3] = assay: Metabolic stability in rat liver S9 fraction assessed as formation of 4-(4-(thiiran-2-ylmethylsulfonyl)phenoxy)aniline at 50 uM after 30 mins by reversed-phase LC/MS analysis; type: ADME, subcellular; conditions: s9, 0.5 h; how it was run: as §1
Liver [4] = assay: Half life in rat liver S9 fraction at 10 uM by reversed-phase UPLC/ESI-MRM analysis; type: ADME, subcellular; conditions: s9, 10 µM
How it was run: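 Male rat liver S9 (1.0 mg) with 0.5 mM NADPH and 10 µM compound (both final) in 50 mM potassium phosphate, pH 7.4, at 37 °C, sampled over time. Aliquots were stopped with acetonitrile containing internal standard, and the supernatant was run by UPLC/ESI-MRM. Half-lives used first-order kinetics on peak-area ratios to internal standard.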

[5] = target: MMP-2/MMP-9 (Homo sapiens) (UniProt P08253+P14780); assay: Selectivity ratio of Ki for human recombinant MMP-9 catalytic domain to Ki for human recombinant MMP-2
[6] = target: T1, Matrilysin (Homo sapiens) (UniProt P09237); assay: Inhibition of human recombinant MMP-7 at 50 uM by fluorescence spectrophotometric analysis relative to control
T1 sequence (whole entry): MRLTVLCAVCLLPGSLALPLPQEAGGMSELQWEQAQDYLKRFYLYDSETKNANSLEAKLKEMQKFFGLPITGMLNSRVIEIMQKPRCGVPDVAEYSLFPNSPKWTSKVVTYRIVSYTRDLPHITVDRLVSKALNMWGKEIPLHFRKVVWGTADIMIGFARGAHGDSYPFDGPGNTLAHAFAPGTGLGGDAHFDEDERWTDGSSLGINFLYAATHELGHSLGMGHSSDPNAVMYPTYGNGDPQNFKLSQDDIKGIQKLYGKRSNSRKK

[7] = target: Stromelysin-1 (Homo sapiens) (UniProt P08254); assay: Inhibition of human recombinant MMP-3 catalytic domain at 50 uM by fluorescence spectrophotometric analysis relative to control
[8] = target: T2, Interstitial collagenase (Homo sapiens) (UniProt P03956); assay: Inhibition of human recombinant MMP-1 catalytic domain at 50 uM by fluorescence spectrophotometric analysis relative to control
T2 sequence (whole entry): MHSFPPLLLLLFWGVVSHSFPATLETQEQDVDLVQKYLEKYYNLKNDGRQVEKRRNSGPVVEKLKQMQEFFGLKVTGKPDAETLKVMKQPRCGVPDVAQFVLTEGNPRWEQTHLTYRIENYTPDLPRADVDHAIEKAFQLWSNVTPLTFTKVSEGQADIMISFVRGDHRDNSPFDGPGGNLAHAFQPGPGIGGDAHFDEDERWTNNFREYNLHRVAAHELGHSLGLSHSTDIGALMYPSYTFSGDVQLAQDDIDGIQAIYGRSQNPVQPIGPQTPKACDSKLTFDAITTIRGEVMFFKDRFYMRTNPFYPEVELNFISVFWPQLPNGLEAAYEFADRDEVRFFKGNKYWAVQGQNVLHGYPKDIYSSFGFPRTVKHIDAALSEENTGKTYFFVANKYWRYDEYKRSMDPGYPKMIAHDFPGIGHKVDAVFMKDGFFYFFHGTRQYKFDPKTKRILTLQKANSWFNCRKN

[9] = target: Matrix metalloproteinase-14 (Homo sapiens, UniProt P50281); assay: Inhibition of human recombinant MMP-14 catalytic domain using MOCAcPLGLA2pr(Dnp)AR-NH2 as substrate by fluorescence spectrophotometric analysis
[10] = target: 72 kDa type IV collagenase (Homo sapiens, UniProt P08253); assay: Inhibition of human recombinant MMP-2 using MOCAcPLGLA2pr(Dnp)AR-NH2 as substrate by fluorescence spectrophotometric analysis
Chain of 72 kDa type IV collagenase (P08253 whole entry): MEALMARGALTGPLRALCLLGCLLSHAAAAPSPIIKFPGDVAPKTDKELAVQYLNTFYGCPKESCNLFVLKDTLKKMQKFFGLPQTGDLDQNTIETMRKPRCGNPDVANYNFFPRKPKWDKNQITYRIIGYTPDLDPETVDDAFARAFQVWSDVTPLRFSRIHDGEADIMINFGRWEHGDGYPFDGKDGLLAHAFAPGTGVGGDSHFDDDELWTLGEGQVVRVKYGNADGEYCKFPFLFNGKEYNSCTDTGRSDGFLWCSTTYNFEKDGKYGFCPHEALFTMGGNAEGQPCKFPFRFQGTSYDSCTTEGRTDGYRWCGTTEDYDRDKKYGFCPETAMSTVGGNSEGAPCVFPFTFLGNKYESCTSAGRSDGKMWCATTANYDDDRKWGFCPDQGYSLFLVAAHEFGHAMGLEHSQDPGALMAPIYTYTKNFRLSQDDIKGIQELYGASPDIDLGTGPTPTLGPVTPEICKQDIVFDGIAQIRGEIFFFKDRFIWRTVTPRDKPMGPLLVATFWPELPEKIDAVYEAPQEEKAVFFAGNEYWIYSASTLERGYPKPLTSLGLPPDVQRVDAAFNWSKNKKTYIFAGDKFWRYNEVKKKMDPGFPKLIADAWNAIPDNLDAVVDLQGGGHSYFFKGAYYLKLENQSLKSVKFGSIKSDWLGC

[11] = Ratio of AUC in brain to plasma in C57Bl/6J mouse assessed as 4-(4-(thiiran-2-ylmethylsulfonyl)phenoxy)phenol at 25 mg/kg, sc; type: ADME, organism-based; set-up: dose 25 mg/kg, route subcutaneous
Plasma [12] = assay: Elimination half life in C57Bl/6J mouse plasma assessed as 4-(4-(thiiran-2-ylmethylsulfonyl)phenoxy)phenol at 25 mg/kg, sc; type: ADME, organism-based; set-up: dose 25 mg/kg, route subcutaneous; conditions: in vivo
How it was run: (§2)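 Mice were dosed sc once at 25 mg/kg; plasma and perfused brain (n = 3 per time point) were quantified by UPLC/ESI-MRM. AUC0-last came from the mean concentration-time curve by the trapezoidal rule, and AUC0-∞ = AUC0-last + Clast/k. α and β half-lives came from linear regression on the linear portion of the concentration-time data, with t1/2 = ln2/k.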

Brain [13] = assay: Elimination half life in C57Bl/6J mouse brain assessed as 4-(4-(thiiran-2-ylmethylsulfonyl)phenoxy)phenol at 25 mg/kg, sc; type: ADME, organism-based; set-up: dose 25 mg/kg, route subcutaneous; conditions: in vivo; how it was run: as §2
Plasma [14] = assay: Primary phase half life in C57Bl/6J mouse plasma assessed as 4-(4-(thiiran-2-ylmethylsulfonyl)phenoxy)phenol at 25 mg/kg, sc; type: ADME, organism-based; set-up: dose 25 mg/kg, route subcutaneous; conditions: in vivo; how it was run: as §2
Plasma [15] = assay: AUC (0 to infinity) in C57Bl/6J mouse plasma assessed as 4-(4-(thiiran-2-ylmethylsulfonyl)phenoxy)phenol at 25 mg/kg, sc; type: ADME, organism-based; set-up: time infinity, dose 25 mg/kg, route subcutaneous; conditions: in vivo; how it was run: as §2
Brain [16] = assay: AUC (0 to infinity) in C57Bl/6J mouse brain assessed as 4-(4-(thiiran-2-ylmethylsulfonyl)phenoxy)phenol at 25 mg/kg, sc; type: ADME, organism-based; set-up: time infinity, dose 25 mg/kg, route subcutaneous; conditions: in vivo; how it was run: as §2
Plasma [17] = assay: AUC (0 to last) in C57Bl/6J mouse plasma assessed as 4-(4-(thiiran-2-ylmethylsulfonyl)phenoxy)phenol at 25 mg/kg, sc; type: ADME, organism-based; set-up: time 0 - last, dose 25 mg/kg, route subcutaneous; conditions: in vivo; how it was run: as §2
Brain [18] = assay: AUC (0 to last) in C57Bl/6J mouse brain assessed as 4-(4-(thiiran-2-ylmethylsulfonyl)phenoxy)phenol at 25 mg/kg, sc; type: ADME, organism-based; set-up: dose 25 mg/kg, route subcutaneous; conditions: in vivo; how it was run: as §2
Brain [19] = assay: Drug uptake in C57Bl/6J mouse brain assessed as 4-(4-(thiiran-2-ylmethylsulfonyl)phenoxy)phenol measured per mg of tissue at 25 mg/kg, sc measured at 4 hrs by reversed phase UPLC/ESI-MRM analysis; type: ADME, organism-based; set-up: dose 25 mg/kg, route subcutaneous; conditions: in vivo
How it was run: (§3)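 Female C57Bl/6J mice (6–8 weeks, 16–19 g) received a single 100 µL sc dose equivalent to 25 mg/kg, in 10% DMSO/25% Tween 80/65% water or 80% propylene glycol/20% DMSO. Terminal heparinised vena cava blood gave plasma, and saline-perfused whole brain was taken; n = 3 per time point. Acetonitrile extracts with internal standard were run by UPLC/ESI-MRM against matrix calibration curves, linear 0.05–5 µM.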

Brain [20] = assay: Drug uptake in C57Bl/6J mouse brain assessed as 4-(4-(thiiran-2-ylmethylsulfonyl)phenoxy)phenol measured per mg of tissue at 25 mg/kg, sc measured at 20 mins by reversed phase UPLC/ESI-MRM analysis; type: ADME, organism-based; set-up: dose 25 mg/kg, route subcutaneous; conditions: in vivo; how it was run: as §3
Plasma [21] = assay: Plasma concentration in C57Bl/6J mouse assessed as 4-(4-(thiiran-2-ylmethylsulfonyl)phenoxy)phenol at 25 mg/kg, sc measured at 4 hrs by reversed phase UPLC/ESI-MRM analysis; type: ADME, organism-based; set-up: dose 25 mg/kg, route subcutaneous; conditions: in vivo; how it was run: as §3
Plasma [22] = assay: Plasma concentration in C57Bl/6J mouse assessed as 4-(4-(thiiran-2-ylmethylsulfonyl)phenoxy)phenol at 25 mg/kg, sc measured at 10 mins by reversed phase UPLC/ESI-MRM analysis; type: ADME, organism-based; set-up: dose 25 mg/kg, route subcutaneous; conditions: in vivo; how it was run: as §3
Plasma [23] = assay: Metabolic stability in C57Bl/6J mouse plasma assessed as formation of 4-(4-(thiiran-2-ylmethylsulfonyl)phenoxy)phenol at 25 mg/kg, sc measured at 10 to 240 mins; type: ADME, organism-based; set-up: dose 25 mg/kg, route subcutaneous; conditions: in vivo; how it was run: as §3
Brain [24] = assay: Metabolic stability in C57Bl/6J mouse brain assessed as formation of 4-(4-(thiiran-2-ylmethylsulfonyl)phenoxy)phenol at 25 mg/kg, sc measured at 10 to 240 mins; type: ADME, organism-based; set-up: dose 25 mg/kg, route subcutaneous; conditions: in vivo; how it was run: as §3
Liver [25] = assay: Metabolic stability in rat liver S9 fraction assessed as formation of Ethyl-carbamic acid 4-[4-(1-oxo-1lambda4-thiiran-2-ylmethanesulfonyl)-phenoxy]-phenyl ester at 50 uM after 30 mins by reversed-phase LC/MS analysis; type: ADME, subcellular; conditions: s9, 0.5 h; how it was run: as §1
Liver [26] = assay: Metabolic stability in rat liver S9 fraction assessed as formation of 4-(4-(ethylcarbamoyloxy)phenoxy)benzenesulfinic acid at 50 uM after 30 mins by reversed-phase LC/MS analysis; type: ADME, subcellular; conditions: s9, 0.5 h; how it was run: as §1
Liver [27] = assay: Metabolic stability in rat liver S9 fraction assessed as formation of 4-(4-(thiiran-2-ylmethylsulfonyl)phenoxy)phenol at 50 uM after 30 mins by reversed-phase LC/MS analysis; type: ADME, subcellular; conditions: s9, 0.5 h; how it was run: as §1
[28] = target: MMP-2/MMP-14 (Homo sapiens) (UniProt P50281+P08253); assay: Selectivity ratio of Ki for human recombinant MMP-14 catalytic domain to Ki for human recombinant MMP-2
Homo sapiens = organism: Homo sapiens; assay: Selectivity ratio of Ki for human recombinant MMP-8 catalytic domain to Ki for human recombinant MMP-2
Neutrophil collagenase = Neutrophil collagenase (Homo sapiens, UniProt P22894); assay: Inhibition of human recombinant MMP-8 catalytic domain using […] as substrate by fluorescence spectrophotometric analysis
Chain of Neutrophil collagenase (P22894 whole entry, the tested form may be a part): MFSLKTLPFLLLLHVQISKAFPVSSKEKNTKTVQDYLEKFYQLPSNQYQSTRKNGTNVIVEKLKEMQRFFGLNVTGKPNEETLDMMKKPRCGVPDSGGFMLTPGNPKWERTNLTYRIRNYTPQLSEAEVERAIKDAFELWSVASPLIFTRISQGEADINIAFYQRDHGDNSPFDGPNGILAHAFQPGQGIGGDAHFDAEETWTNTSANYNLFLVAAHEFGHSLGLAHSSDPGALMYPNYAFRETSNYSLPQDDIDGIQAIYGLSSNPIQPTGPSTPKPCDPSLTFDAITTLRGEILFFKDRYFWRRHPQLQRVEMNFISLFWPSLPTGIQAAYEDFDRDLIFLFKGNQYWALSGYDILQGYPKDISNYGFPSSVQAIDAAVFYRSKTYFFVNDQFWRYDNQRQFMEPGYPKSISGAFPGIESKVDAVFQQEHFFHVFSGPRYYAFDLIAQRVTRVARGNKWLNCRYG

[29] = target: Matrix metalloproteinase-9 (Homo sapiens, UniProt P14780); assay: Inhibition of human recombinant MMP-9 catalytic domain using MOCAcPLGLA2pr(Dnp)AR-NH2 as substrate by fluorescence spectrophotometric analysis
Chain of Matrix metalloproteinase-9 (P14780 whole entry, the tested form may be a part): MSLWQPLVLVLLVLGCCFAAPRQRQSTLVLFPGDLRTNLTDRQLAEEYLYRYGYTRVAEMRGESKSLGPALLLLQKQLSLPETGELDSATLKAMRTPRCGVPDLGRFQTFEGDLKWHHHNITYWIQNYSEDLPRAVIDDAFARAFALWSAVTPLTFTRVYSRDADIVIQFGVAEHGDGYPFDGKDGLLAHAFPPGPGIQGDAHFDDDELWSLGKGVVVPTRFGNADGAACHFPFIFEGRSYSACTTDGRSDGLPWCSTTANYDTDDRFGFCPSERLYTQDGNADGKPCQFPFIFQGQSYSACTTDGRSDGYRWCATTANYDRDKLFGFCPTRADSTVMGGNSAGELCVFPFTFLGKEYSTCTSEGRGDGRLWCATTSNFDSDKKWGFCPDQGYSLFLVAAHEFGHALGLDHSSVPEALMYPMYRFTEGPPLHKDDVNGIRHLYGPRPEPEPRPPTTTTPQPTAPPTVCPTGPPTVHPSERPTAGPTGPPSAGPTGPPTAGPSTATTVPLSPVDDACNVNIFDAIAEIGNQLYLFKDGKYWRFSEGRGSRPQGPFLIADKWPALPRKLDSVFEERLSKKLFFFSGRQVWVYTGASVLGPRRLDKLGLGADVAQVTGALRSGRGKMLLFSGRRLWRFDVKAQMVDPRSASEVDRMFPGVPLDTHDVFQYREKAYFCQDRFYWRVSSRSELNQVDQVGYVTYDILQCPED

**Q.** With `COC(=O)Nc1ccc(Oc2ccc(S(=O)(=O)CC3CS3)cc2)cc1` (stereo not drawn) as the molecule, how does the Stability (Liver [1]) read?
**A.** The Stability was “Unstable”.

**Q.** What about the Stability (Liver [2]) of the same molecule?
**A.** The Stability was “Unstable”.

**Q.** And the Stability (Liver [3])?
**A.** The Stability was “Unstable”.

**Q.** And the t1/2 (Liver [4])?
**A.** Its t1/2 is 0.293 h.

**Q.** What about the Ratio Ki [5] of the same molecule?
**A.** Its Ratio Ki is 2.

**Q.** What about the inhibition [6] of the same molecule?
**A.** Its inhibition is “inactive”.

**Q.** And the inhibition [7]?
**A.** Its inhibition is 38%.

**Q.** What about the inhibition [8] of the same molecule?
**A.** The inhibition was “inactive”.

**Q.** And the Ki [9]?
**A.** The Ki was 2.6 µM.

**Q.** What about the Ki [10] of the same molecule?
**A.** Its Ki is 0.05 µM.

**Q.** What does the source list for `CCNC(=O)Oc1ccc(Oc2ccc(S(=O)(=O)CC3CS3)cc2)cc1` (stereo not drawn)?
**A.** Ratio AUC [11]: 1.64; beta t1/2 (Plasma [12]): 7.7 h; beta t1/2 (Brain [13]): 8.88 h; alphat1/2 (Plasma [14]): 41.3 min; AUC (Plasma [15]): 69.9 µM·min; AUC (Brain [16]): 129 pmol·min/mg; AUClast (Plasma [17]): 54 µM·min; AUClast (Brain [18]): 88.8 pmol·min/mg; Drug uptake (Brain [19]): 0.255 pmol; Drug uptake (Brain [20]): 1.35 pmol; concentration (Plasma [21]): 114 nM; concentration (Plasma [22]): 1240 nM; Stability (Plasma [23]): Unstable; Stability (Brain [24]): Unstable; Stability (Liver [25]): Unstable; Stability (Liver [26]): Unstable; Stability (Liver [27]): Unstable; t1/2 (Liver [4]): 0.38 h; Ratio Ki [28]: 20; Ratio Ki (Homo sapiens): 20; Ratio Ki [5]: 20; Ki (Neutrophil collagenase): 15 µM; inhibition [6]: inactive; inhibition [7]: 37%; inhibition [8]: inactive; Ki [9]: 17 µM; Ki [29]: 12 µM; Ki [10]: 0.55 µM
